An excerpt weighted towards active compounds, which were near 2.3% of everything screened.
TRPC4 potent = allosteric potentiators of mouse TRPC4 channel. Q9QUQ5. HEK293 TRPC4beta/mu-opioid, DAMGO EC20, Fluo-4 Ca2+ flux; stronger effect = higher value. B-score at 10 µM. 310,000 compounds, 0.42% hits;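 active = B-score of calcium response area above 5 SD of library B-scores, with initial fluorescence ratio within 5 SD of library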;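 also: B-score of integrated fluorescence ratio over time as area under calcium response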
TRPC6 activator = activators of mouse TRPC6 channel; HEK293-TRPC6 membrane potential dye fluorescence; stronger effect = higher value; B-score at 10 µM; 310,000 compounds, 0.13% hits;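 active = B-score of the integrated fluorescence ratio above library mean plus 3 SD, and starting fluorescence ratio within library mean plus 5 SD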;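 also: higher score means more depolarization so channel activation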
Target sequence (Q61143 whole entry, looked up): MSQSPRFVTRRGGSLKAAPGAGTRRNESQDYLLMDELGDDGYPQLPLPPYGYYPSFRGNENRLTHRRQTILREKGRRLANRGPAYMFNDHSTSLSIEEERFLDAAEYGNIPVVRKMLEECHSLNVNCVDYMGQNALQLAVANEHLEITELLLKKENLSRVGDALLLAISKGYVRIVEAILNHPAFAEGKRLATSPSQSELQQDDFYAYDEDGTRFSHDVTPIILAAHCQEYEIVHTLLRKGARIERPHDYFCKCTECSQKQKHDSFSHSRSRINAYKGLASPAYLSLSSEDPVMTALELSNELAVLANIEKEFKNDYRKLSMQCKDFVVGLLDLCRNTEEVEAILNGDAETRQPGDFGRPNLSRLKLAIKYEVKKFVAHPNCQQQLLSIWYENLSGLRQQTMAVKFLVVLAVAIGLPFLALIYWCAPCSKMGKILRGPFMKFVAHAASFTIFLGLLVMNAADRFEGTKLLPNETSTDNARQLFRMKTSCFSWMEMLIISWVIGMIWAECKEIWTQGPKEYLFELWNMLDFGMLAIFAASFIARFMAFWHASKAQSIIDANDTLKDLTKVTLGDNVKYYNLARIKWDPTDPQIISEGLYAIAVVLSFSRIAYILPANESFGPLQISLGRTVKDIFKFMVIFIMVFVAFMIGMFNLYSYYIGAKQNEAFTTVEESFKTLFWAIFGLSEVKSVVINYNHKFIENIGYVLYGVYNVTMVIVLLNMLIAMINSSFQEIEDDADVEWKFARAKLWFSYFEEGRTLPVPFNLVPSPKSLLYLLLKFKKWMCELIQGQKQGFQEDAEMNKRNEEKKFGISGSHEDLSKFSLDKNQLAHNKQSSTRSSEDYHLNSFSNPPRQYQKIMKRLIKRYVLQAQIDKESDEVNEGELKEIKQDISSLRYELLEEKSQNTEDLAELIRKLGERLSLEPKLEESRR
TRPC4 act = TRPC4 (mouse) channel activation; Q9QUQ5; HEK293 TRPC4beta/mu-opioid, Fluo4 calcium fluorescence; stronger effect = higher value; B-score at 10 µM; 310,000 compounds, 0.49% hits; AID 2237;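 active = B-score above 5 SD of library B-scores, and initial fluorescence ratio not above library mean plus 5 SD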;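 also: positive B-score marks a calcium rise read as TRPC4 activation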
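System: HEK293 cells stably co-expressing mouse TRPC4beta and mu-opioid receptor; Schedule: Fluo4 dye loading 45 min at room temperature, 110 s recording; Detection: Fluo4 fluorescence, kinetic; Evaluation: B-scored integrated calcium fluorescence ratio; Controls: buffer (low) and maximal DAMGO (high).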
TRPC6 inhibitor = blocks the mouse TRPC6 cation channel; Q61143; HEK293-TRPC6, membrane potential dye, ACh-evoked depolarization; stronger effect = lower value; B-score at 10 µM; 310,000 compounds, 1.1% hits; AID 2553;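 active = B-score under library mean minus 3 SD, initial fluorescence not abnormally high, positive integrated signal ratio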;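 also: B-score derived from integrated fluorescence ratio over the kinetic read; more negative B-score means stronger inhibition of depolarization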
TRPC4 block = blocks the mouse TRPC4 cation channel; HEK293 TRPC4beta/mu-opioid, DAMGO-evoked Fluo4 calcium flux; stronger effect = lower value; B-score at 10 µM; 300,000 compounds, 0.39% hits; AID 2247;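 active = B-score over 3 SD under the library average, no early fluorescence shift, positive overall ratio signal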
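Signal: kinetic Fluo4 fluorescence imaging of calcium influx. Material: stable TRPC4beta/mu-opioid receptor HEK293 cells. Probe or stimulus: DAMGO in two steps, submaximal then maximal.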
TRPC4 sel inh 2 = second selectivity test of TRPC6 inhibitors: effect on mouse TRPC4 | HEK293 TRPC4/MOR, membrane potential dye fluorescence; channel activated by saturating DAMGO dose | inhibition, % at 10 µM | shares compounds with TRPC6 inhibitor | 920 compounds, 42% hits | AID 2776;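 active = compounds whose fluorescence signal differed from control wells by over 3 SD, either direction, in both duplicate plates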
TRPC4 spec = tests whether TRPC6 inhibitors also affect mouse TRPC4 | activity change, negative = inhibition, % at 10 µM | HEK293 TRPC4/mu-opioid, membrane potential fluorescence | shares compounds with TRPC6 inhibitor | 920 compounds, 61% hits;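 active = rise or fall in signal beyond 3 SD of buffer-only wells in both replicate plates, either sign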;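 also: integrated kinetic ratio of fluorescence range over baseline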
HEK293 MPD ctr 2-1 = parental HEK293 nonspecific activity of TRPC6 inhibitors, second screen; parental HEK293 membrane potential dye fluorescence; maximal acetylcholine challenge after compound addition; shares compounds with TRPC6 inhibitor; signal change vs control, % at 10 µM; AID 2779; 920 compounds, 31% hits;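 active = membrane potential signal moving either way by over 3 SD of the maximum-effect control, in both duplicate plates, meaning non-specific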
HEK293 MPD ctr-1 = counter-screen for TRPC6 inhibitors: effect in parental HEK293 cells. parental HEK293 membrane potential dye fluorescence. membrane potential signal change, % at 10 µM. 920 compounds, 60% hits. shares compounds with TRPC6 inhibitor;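 active = membrane potential signal shifting up or down by more than 3 SD of buffer-only wells, on both duplicate plates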
HEK293 MPD ctr-2 = counter-screen for TRPC6 modulators: effect in parental HEK293 cells | shares compounds with TRPC6 inhibitor | membrane potential dye fluorescence | membrane potential signal change, % at 10 µM | 2,400 compounds, 51% hits | AID 488924;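 active = membrane potential signal moves up or down beyond 5 SD from buffer-only wells, on both duplicate plates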
HEK293 MPD ctr 2-2 = second check of TRPC6 modulator effects in parental HEK293 cells; shares compounds with TRPC6 inhibitor; membrane potential dye fluorescence; after compound, maximal acetylcholine stimulation; inhibition, % at 10 µM; 2,400 compounds, 14% hits; AID 488926;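 active = membrane potential signal drops by more than 5 SD from the mean control signal, in both duplicate plates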;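 also: plate controls were acetylcholine ECmax control wells for no effect and buffer only wells for full effect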
TRPC4/MOR mod = tests whether TRPC6 modulators also affect mouse TRPC4; percent change from control (negative = decrease, positive = increase), % at 10 µM; HEK293 TRPC4/mu-opioid, membrane potential fluorescence; shares compounds with TRPC6 inhibitor; 2,400 compounds, 69% hits;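 active = membrane potential signal moved up or down beyond 5 SD of buffer control wells, in both duplicate plates, actives on both sides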;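 also: plate controls were assay buffer wells for no effect and DAMGO maximal-effect wells for full effect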
TRPC4 ctr inh 2 = mouse TRPC4 off-target activity of TRPC6 modulators, second screen; inhibition, % at 10 µM; AID 488928; HEK293 TRPC4/mu-opioid, membrane potential dye fluorescence; stimulated with maximal-effect DAMGO; shares compounds with TRPC6 inhibitor; 2,400 compounds, 55% hits;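 active = drop in membrane potential signal beyond 5 SD of the control wells in both duplicate plates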;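 also: TRPC4 counter screen for TRPC6 hits run under conditions tuned for TRPC6 not TRPC4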
TRPC6 block conf = confirmation of mouse TRPC6 inhibitors. 3,300 compounds, 43% hits. inhibition, % at 10 µM. HEK293-TRPC6, membrane potential dye, ACh-evoked depolarization. shares compounds with TRPC6 inhibitor;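 active = fluorescence ratio falls more than 5 SD below the full-stimulation control mean, in both duplicate runs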;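 also: integrated fluorescence ratio of peak minus minimum over baseline after agonist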
TRPC6 act confirm = confirmation of mouse TRPC6 activators. shares compounds with TRPC6 inhibitor. HEK293-TRPC6 membrane potential dye fluorescence, FDSS. activation, % at 10 µM. 2,800 compounds, 11% hits;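 active = ratio signal rise beyond 5 SD above unstimulated control wells' mean, seen in both duplicate runs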;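 also: plate controls were buffer EC0 wells for no effect and acetylcholine ECmax response for full effect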
Active calls of the source: *.

How did COc1cccc(CNc2nc3ccccc3n2C)c1O do in these assays?
TRPC4 potent: inactive; TRPC6 activator: inactive; TRPC4 act: inactive; TRPC6 inhibitor: -5.7*; TRPC4 block: inactive; HEK293 MPD ctr-2: inactive; HEK293 MPD ctr 2-2: inactive; TRPC4/MOR mod: inactive; TRPC4 ctr inh 2: 43%*; TRPC6 block conf: inactive; TRPC6 act confirm: inactive

What do the screens show for `CCC(CC)NCc1ccc2c(c1)c1ccccc1n2CC`?
TRPC4 potent: inactive; TRPC6 activator: inactive; TRPC4 act: inactive; TRPC6 inhibitor: inactive; TRPC4 block: inactive

Results for OCCCN=c1cc(-c2ccccc2)oc2ccc(Cl)cc12 ?
TRPC4 potent: inactive; TRPC6 activator: inactive; TRPC4 act: inactive; TRPC6 inhibitor: -7.3*; TRPC4 block: inactive; TRPC4 sel inh 2: 68%*; TRPC4 spec: -19%*; HEK293 MPD ctr 2-1: inactive; HEK293 MPD ctr-1: -386%*; TRPC6 block conf: 77%*; TRPC6 act confirm: inactive

How did CCOc1cccc2sc(N(CCCN(C)C)C(=O)c3ccc(S(=O)(=O)N(C)c4ccccc4)cc3)nc12 do in these assays?
TRPC4 potent: inactive; TRPC6 activator: inactive; TRPC4 act: inactive; TRPC6 inhibitor: -6.6*; TRPC4 block: inactive; HEK293 MPD ctr-2: inactive; HEK293 MPD ctr 2-2: inactive; TRPC4/MOR mod: inactive; TRPC4 ctr inh 2: 71%*; TRPC6 block conf: inactive; TRPC6 act confirm: inactive

Results for CCONc1ncnc2nonc12 ?
TRPC4 potent: inactive; TRPC6 activator: inactive; TRPC4 act: inactive; TRPC6 inhibitor: inactive; TRPC4 block: inactive

What do the screens show for `COc1cccc(-c2nc(SCC(=O)Nc3nc(-c4ccccc4)c(C)s3)[nH]c(=O)c2C#N)c1`?
TRPC4 potent: inactive; TRPC6 activator: inactive; TRPC4 act: inactive; TRPC6 inhibitor: inactive; TRPC4 block: inactive

What do the screens show for `O=C1CCC([N+](=O)[O-])C(c2ccccc2Cl)N1` (stereo unspecified)?
TRPC4 potent: inactive; TRPC6 activator: inactive; TRPC4 act: inactive; TRPC6 inhibitor: inactive; TRPC4 block: inactive

How did COc1ccc(C(=O)Nc2cc([N+](=O)[O-])ccc2N2CCN(C)CC2)cc1 do in these assays?
TRPC4 potent: inactive; TRPC6 activator: inactive; TRPC4 act: inactive; TRPC6 inhibitor: -17*; TRPC4 block: inactive; HEK293 MPD ctr-2: -386%*; HEK293 MPD ctr 2-2: 111%*; TRPC4/MOR mod: -60%*; TRPC4 ctr inh 2: 82%*; TRPC6 block conf: 86%*; TRPC6 act confirm: inactive

Results for COc1cc(/C=C2/C(=O)N(c3cccc(Br)c3)N=C2C)cc(OC)c1O ?
TRPC4 potent: inactive; TRPC6 activator: inactive; TRPC4 act: inactive; TRPC6 inhibitor: -5.4*; TRPC4 block: inactive; HEK293 MPD ctr-2: inactive; HEK293 MPD ctr 2-2: inactive; TRPC4/MOR mod: -26%*; TRPC4 ctr inh 2: 72%*; TRPC6 block conf: 53%*; TRPC6 act confirm: inactive

What do the screens show for `Cc1sc(N)nc1-c1ccc(Oc2ccccc2)cc1`?
TRPC4 potent: inactive; TRPC6 activator: inactive; TRPC4 act: inactive; TRPC6 inhibitor: inactive; TRPC4 block: inactive

What do the screens show for `CSc1nnc(C2CCN(CC(=O)Nc3ccccc3N3CCOCC3)CC2)n1C`?
TRPC4 potent: inactive; TRPC6 activator: inactive; TRPC4 act: inactive; TRPC6 inhibitor: inactive; TRPC4 block: inactive

How did Cc1[nH]c(=O)[nH]c(=O)c1S(=O)(=O)Nc1ccc(F)c([N+](=O)[O-])c1 do in these assays?
TRPC4 potent: inactive; TRPC6 activator: inactive; TRPC4 act: inactive; TRPC6 inhibitor: inactive; TRPC4 block: inactive

How did CCCCN(C(=O)c1ccc(Br)o1)C1CCS(=O)(=O)C1 (stereo unspecified) do in these assays?
TRPC4 potent: inactive; TRPC6 activator: inactive; TRPC4 act: inactive; TRPC6 inhibitor: inactive; TRPC4 block: inactive

What do the screens show for `Oc1ccc(-c2[nH]ncc2-c2ccc(Br)cc2)c(O)c1`?
TRPC4 potent: inactive; TRPC6 activator: inactive; TRPC4 act: inactive; TRPC6 inhibitor: -5.3*; TRPC4 block: inactive; HEK293 MPD ctr-2: -72%*; HEK293 MPD ctr 2-2: inactive; TRPC4/MOR mod: -16%*; TRPC4 ctr inh 2: 68%*; TRPC6 block conf: 50%*; TRPC6 act confirm: inactive

How did COc1ccc(N(CC(=O)NC2CCCCCC2)S(=O)(=O)c2ccccc2)cc1Cl do in these assays?
TRPC4 potent: inactive; TRPC6 activator: inactive; TRPC4 act: inactive; TRPC6 inhibitor: inactive; TRPC4 block: inactive

Results for Cc1nnc(C)c2c(C)n(C(C)c3ccccc3)c(C)c12 (stereo unspecified) ?
TRPC4 potent: inactive; TRPC6 activator: inactive; TRPC4 act: inactive; TRPC6 inhibitor: inactive; TRPC4 block: inactive

Results for O=C(CN1C2=NCCN2c2ccccc21)c1ccc(Br)cc1 ?
TRPC4 potent: inactive; TRPC6 activator: inactive; TRPC4 act: inactive; TRPC6 inhibitor: -5.3*; TRPC4 block: inactive; HEK293 MPD ctr-2: inactive; HEK293 MPD ctr 2-2: inactive; TRPC4/MOR mod: inactive; TRPC4 ctr inh 2: 72%*; TRPC6 block conf: 38%*; TRPC6 act confirm: inactive

Results for Cc1ccc2c(C)c(C(=O)N3CCN(c4ncccn4)CC3)oc2c1C ?
TRPC4 potent: inactive; TRPC6 activator: inactive; TRPC4 act: inactive; TRPC6 inhibitor: inactive; TRPC4 block: inactive

High-throughput results deposited in PubChem BioAssay by Johns Hopkins Ion Channel Center.
